From PubChem BioAssay
PP5 primary = PP5 phosphatase inhibitors, primary screen, biochemical, fluorescence; 0.18% of 320,000 active; Serine/threonine-protein phosphatase 5 (Homo sapiens), P53041; AID 1987, 2009; purified PP5c, OMFP substrate fluorescence; inhibition, % at 6.7 µM;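 active means inhibition above the campaign's mean inhibition across all tested compounds plus 3 SD, cut at about 9.5% in these data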;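 further: 0% = DMSO only and 100% = 100 µM cantharidin control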
NR2E3 ag-1 = inhibitors of NR2E3-RetCOR corepressor binding, primary screen, NR2E3 agonist project, biochemical, TR-FRET, GST-NR2E3, biotin-RetCOR; 0.12% of 320,000 active; inhibition of corepressor binding, % at 4.78 µM; 1536-well; Photoreceptor-specific nuclear receptor (Homo sapiens), Q9Y5X4;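 active means percent inhibition above the cutoff of mean plus 3 SD of all tested compounds, set per screening campaign, cut at about 20% in these data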;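 further: 0% = DMSO wells and 100% = biotin wells as full block of FRET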
Target sequence (Q9Y5X4 whole entry, looked up): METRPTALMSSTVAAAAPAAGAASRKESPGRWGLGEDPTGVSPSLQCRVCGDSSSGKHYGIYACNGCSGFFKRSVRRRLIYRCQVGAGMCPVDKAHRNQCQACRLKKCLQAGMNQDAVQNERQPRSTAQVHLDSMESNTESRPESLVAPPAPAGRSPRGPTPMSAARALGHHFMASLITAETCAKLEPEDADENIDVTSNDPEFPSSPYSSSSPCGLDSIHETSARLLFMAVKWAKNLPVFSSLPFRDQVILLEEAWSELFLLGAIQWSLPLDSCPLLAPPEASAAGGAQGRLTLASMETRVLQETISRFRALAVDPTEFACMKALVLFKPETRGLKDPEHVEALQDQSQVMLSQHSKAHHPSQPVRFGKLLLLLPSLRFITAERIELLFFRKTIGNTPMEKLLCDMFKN
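Material: NR2E3–RetCOR corepressor complex | Quantity: 1.35 nM GST-tagged NR2E3 final | Schedule: 5 h at 4 °C | Replication: Singlicate compound wells | Reagent: RetCOR corepressor, biotinylated, 7 nM | Controls: Biotin wells as high control, 0.6% DMSO wells as low control | Signal: TR-FRET, Eu(K)-anti-GST donor, streptavidin-D2 acceptor, ex 340, em 617/671 nm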
NR2E3 ag-2 = NR2E3 agonists in two-hybrid cells, primary screen, cell-based, luminescence, CHO-S, Gal4-NCOR/VP16-NR2E3; Photoreceptor-specific nuclear receptor (Homo sapiens), Q9Y5X4; luciferase; inhibition of corepressor binding, % at 3.98 µM; 0.35% of 360,000 active;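 active means inhibition above the mean of all tested compounds plus 3 SD, cut at about 70% in these data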;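 further: 0% = DMSO with NR2E3 transfected cells and 100% = cells lacking NR2E3 construct; higher means lower luciferase signal from less NR2E3 corepressor binding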
PP1 inh = PP1-alpha phosphatase inhibitors, primary screen, counter-screen for PP5 inhibitor project, biochemical, fluorescence, OMFP substrate, single point; Serine/threonine-protein phosphatase PP1-alpha catalytic subunit (Homo sapiens), P62136; purified PP1alpha; inhibition, % at 6.7 µM; 0.9% of 320,000 active; AID 2235, 2010;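 active means inhibition above the mean inhibition of all tested compounds plus 3 SD, computed separately for each screening campaign, cut at about 15% in these data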
* marks the source's active call; other numbers are inactive results; . = not tested or not shown. Sampled rows, rich in hits. Any-hit rate of the full collection: about 1.3%.

SMILES	PP5 primary	NR2E3 ag-1	NR2E3 ag-2	PP1 inh
O=C(Nc1ccc(N2CCCC2)c(Cl)c1)c1cccc(-c2cc3ccccc3oc2=O)c1	1.5	-0.2	-70.0	15.7*
CN(c1ccccc1)S(=O)(=O)c1ccc(NC(=O)c2ccc(-c3ccccc3)cc2)cc1	2.9	3.0	82.3*	5.8
CCCS(=O)(=O)NC(=O)C1(C)CCCN(C(=O)c2cc(OC)c(OC)c(OC)c2)C1 (centres undefined)	.	.	-0.5	.
O=C(CSc1nnc(SCc2ccccc2)s1)N/N=C/C=C/c1ccccc1[N+](=O)[O-]	4.5	-1.5	-24.7	15.6*
COc1ccc(C(=O)c2c(C(F)(F)F)oc3c2C(=O)c2ccccc2C3=O)cc1	4.0	0.1	92.7*	0.6
COc1cccc(NC(=O)Nc2nc(SC(C)(C)C)ns2)c1	5.2	-2.8	-10.5	17.2*
CCN(CC)S(=O)(=O)c1cccc(C(=O)N/N=C/c2cccc(O)c2O)c1	0.1	-2.0	-27.8	16.4*
CCCOc1ccc(/C=N/NC(=S)Nc2ccccc2[N+](=O)[O-])c(O)c1	0.0	0.2	.	15.4*
CCOC(=O)[C@]12CCCC=C1N(Cc1cccc3ccccc13)C(=O)[C@H](CC(=O)N1CCSCC1)C2	.	.	-9.4	.
Cc1cc(O)c2c(c1O)C(=O)[C@]13C(=C2O)C(=O)[C@@H]2[C@@H](O)[C@H]1[C@@H]1[C@H](O)[C@H]3C(=O)C3=C(O)c4c(O)cc(C)c(O)c4C(=O)[C@]312	.	.	101.1*	.
OC(c1cccc(Cl)c1)c1ncc(-c2cccc(C(F)(F)F)c2)[nH]1 (centres undefined)	.	.	-28.7	.
COc1cc(/C=N/NC(=Nc2ccc(C)cc2)c2nc3ccccc3s2)ccc1O	1.5	1.7	90.8*	0.6
COc1ccc2c3c(cccc13)N(C)N=C2C	8.8	-3.7	-19.4	16.6*
Cc1cccc2c1N(CCCOc1ccccc1)C(=O)C2=O	2.1	-2.1	8.7	17.3*
O=c1[nH]c(C2CCN(S(=O)(=O)/C=C/c3ccccc3)CC2)nc2c1nnn2Cc1ccc(F)cc1	2.6	6.5	-46.9	16.6*
O=S(=O)(Nc1ccc(-c2csc(-c3ccccc3)n2)cc1)c1ccc(F)cc1	6.0	0.6	-6.3	3.1
Cc1cc2cc(C(c3nnnn3Cc3ccco3)N3CCc4ccccc4C3)c(=O)[nH]c2cc1C (centres undefined)	2.8	2.7	-2.7	15.3*
CCCC(C)c1nnc(NC(=O)C2CC(=O)N(CCc3ccc(F)cc3)C2)s1 (centres undefined)	-1.6	3.9	-1.6	0.0
CCN1/C(=C/C=C/C=C/c2sc3ccccc3[n+]2CC)Sc2ccccc21	4.7	-123.5	.	46.9*
CCC(c1nnnn1CCc1ccccc1)N(Cc1ccco1)Cc1cc2c(C)ccc(C)c2[nH]c1=O (centres undefined)	1.3	0.2	-5.9	15.9*
COc1ccc(/C=C2\SC(=S)N(CC(=O)NC3C=CS(=O)(=O)C3)C2=O)cc1 (centres undefined)	0.5	0.4	23.6	15.8*
Cc1ccc(S(=O)(=O)N2CC(=O)N3CCN(CCN)C3C2)cc1 (centres undefined)	.	.	3.9	.
Cc1ccc(C(=O)C2=C(O)C(=O)N(Cc3cccnc3)C2c2ccc(N(C)C)cc2)o1 (centres undefined)	-1.1	10.0	-33.9	3.6
COc1ccc(NC(=O)c2ccccc2)cc1NS(=O)(=O)c1ccc(F)cc1	1.9	3.0	-22.4	1.3
O[C@@H]1CN(Cc2ccc(-n3cccn3)cc2)CC[C@H]1N1CCN(c2ccccc2F)CC1	1.2	3.2	42.7	-3.5
SMILES	PP5 primary	NR2E3 ag-1	NR2E3 ag-2	PP1 inh
Cc1c(Cl)cccc1N1C(=O)CC(Sc2ccccc2N)C1=O (centres undefined)	.	.	-39.2	.
COc1ccc2nc(C)cc(N/N=C/c3cccc(OC)c3O)c2c1	1.1	-3.3	-5.4	1.2
CCOc1ccc(NS(=O)(=O)c2cc3c4c(c2)C(C)C(=O)N4CCC3)cc1 (centres undefined)	1.1	2.0	-13.8	3.7
Cc1cc(-c2csc(N)n2)c(C)n1-c1ccc(Cl)c(Cl)c1	-2.5	-2.5	-4.7	16.8*
Nc1cc(OC(=O)c2ccc(F)cc2)nn1S(=O)(=O)c1ccccc1	1.0	4.6	-22.0	-7.0
C#CCOCCOCCOCCNc1nc(N2CCN(C(=O)CCCCCCCCCCNC(=O)[C@H](CCCCN)n3cc(C[C@@H](C)CC)nn3)CC2)nc(N2CCN(C(=O)CCCCCCCCCCNC(=O)[C@H](CCCCN)n3cc(C[C@@H](C)CC)nn3)CC2)n1	1.9	-1.5	9.3	55.2*
O=c1cc(-c2ccccc2)[nH]n1-c1ccc([N+](=O)[O-])cc1	3.6	8.3	-26.8	15.8*
CC(=O)N1CCc2cc(S(=O)(=O)NCCC3=CCCCC3)ccc21	3.5	-2.0	81.4*	1.1
C#CCOCCOCCOCCNc1nc(N2CCN(C(=O)CCCCCCCCCCNC(=O)[C@H]([C@@H](C)CC)n3cc(CCCCN=C(N)N)nn3)CC2)nc(N2CCN(C(=O)CCCCCCCCCCNC(=O)[C@H](CCCCN)n3cc(C[C@@H](C)CC)nn3)CC2)n1	9.0	-0.4	.	71.2*
O=C(OCC(=O)N1CCN(C(=O)c2ccco2)CC1)c1cc(-c2ccc(Cl)c(Cl)c2Cl)nc2ccccc12	4.5	-1.8	-0.5	13.0
Cc1cc2c(NCc3ccccc3)ncnc2s1	1.5	1.4	31.9	-3.2
CCS(=O)(=O)N1Cc2ccccc2CC1C(=O)Nc1nnc(SCc2c(Cl)cccc2Cl)s1 (centres undefined)	0.5	6.8	-27.0	17.4*
CCc1ccccc1NC(=O)c1nnn(CC(=O)Nc2cccc(C)c2)c1N	0.9	1.4	4.3	3.6
FC(F)(F)c1ccc(C2[C@H]3CN(Cc4ccc(-c5ccccc5)cc4)[C@H](c4ccccc4)C34CC2(c2cccnc2)C4)cc1 (some centres undefined)	0.8	-2.3	.	3.2
CCCc1ccc2oc(C(=O)N(C)Cc3nccs3)c(C)c2c1	2.8	0.9	-59.5	2.6
CC1CCN(Cc2c(C(=O)N/N=C/c3cccc(C(F)(F)F)c3)nnn2-c2nonc2N)CC1	4.6	-1.4	-14.1	16.2*
CCCCN1C(=O)N(C)C2NC(=O)NC21 (centres undefined)	0.8	8.7	-7.8	0.4
CCN(CC)C(=O)Cn1cnc2sc(C(=O)Nc3cc(OC)c(OC)c(OC)c3)c(C)c2c1=O	6.1	1.0	5.6	15.2*
CC(=O)NCCNC(=O)c1ccc(CSc2nc3ccccc3s2)cc1	2.7	2.9	-62.5	-3.8
O=C(c1cc2ccccc2o1)N(Cc1nnc(-c2ccccc2Cl)o1)C1CC1	-1.1	1.3	-34.7	15.3*
CCOc1cccc(C(=O)Nc2ccc(N3CCCC3)cc2)c1	3.7	-0.6	-12.8	16.2*
CCOC(=O)c1c(NC(=O)CN2C(=O)NC3(CCCC3)C2=O)sc(C)c1CC	1.8	4.3	24.3	-0.6
C/C(CC(=O)Nc1ccc(OCc2ccccc2)cc1)=N\NC(=O)C(=O)Nc1ccccc1C	-0.3	2.2	-18.4	15.6*
